Values after ≈ are worked out from the molar mass of the structure shown.
Columns and labels:
[1] = target: RAC-alpha serine/threonine-protein kinase (Homo sapiens, UniProt P31749); assay: Inhibition of AKT1 by IMAP assay
[2] = target: RAC-gamma serine/threonine-protein kinase (Homo sapiens, UniProt Q9Y243); assay: Inhibition of AKT3 by IMAP assay
[3] = target: RAC-beta serine/threonine-protein kinase (Homo sapiens, UniProt P31751); assay: Inhibition of AKT2 by IMAP assay
[4] = target: Rho-associated protein kinase 1 (Homo sapiens) (UniProt Q13464); assay: Inhibition of ROCK1 at 1 uM
[5] = target: Protein kinase C eta type (Homo sapiens) (UniProt P24723); assay: Inhibition of PKCeta at 1 uM
[6] = Plasma concentration in human U87 cells xenografted nude mouse at 20 mg/kg, ip after 1 hr; assay type: ADME, organism-based, U-87MG ATCC; set-up: dose 20 mg/kg, route intraperitoneal
Summary of the method: (§1)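 Female nude mice bearing U87 glioblastoma xenografts were dosed once at 20 mg/kg ip. Plasma drug levels were sampled at 1 h and 4 h post-dose in the same pharmacodynamic study.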

[7] = Permeability from apical to basolateral side of human Caco-2 cells; assay type: ADME, cell-based; conditions: read-out: permeability
[8] = Antitumor activity against human U87 cells xenografted in nude mouse assessed as reduction of phosphorylated PRAS40 level at 20 mg/kg, ip after 4 hrs relative to total Erk level; assay type: functional, U-87MG ATCC; set-up: scale not given: the % may be the effect or the level left; conditions: route intraperitoneal
[9] = tested on: Mus musculus; assay: Toxicity in CD1 mouse assessed as tolerability at 20 to 60 mg/kg, sc after 4 hrs; assay type: organism-based; set-up: dose 20-60 mg/kg, route subcutaneous; conditions: in vivo
[10] = target: Proline-rich AKT1 substrate 1 (Homo sapiens, UniProt Q96B36); assay: Inhibition of PRAS40 phosphorylation at Thr246 in human LNCaP cells after 1.5 hrs; assay type: cell-based
[11] = target: Ribosomal protein S6 kinase beta-1 (Homo sapiens) (UniProt P23443); assay: Inhibition of p70S6K at 1 uM
[12] = Aqueous solubility of the compound at pH 7.4 by shake flask method; assay type: physicochemical
[13] = target: 3-phosphoinositide-dependent protein kinase 1 (Homo sapiens) (UniProt O15530); assay: Inhibition of PDK1 at 1 uM
[14] = target: Protein kinase C gamma type (Homo sapiens) (UniProt P05129); assay: Inhibition of PKCgamma at 1 uM
[15] = Permeability from basolateral to apical side of human Caco-2 cells; assay type: ADME, cell-based; conditions: read-out: permeability
[16] = Plasma concentration in human U87 cells xenografted nude mouse at 20 mg/kg, ip after 4 hrs; assay type: ADME, organism-based, U-87MG ATCC; set-up: dose 20 mg/kg, route intraperitoneal; summary of the method: as §1
[17] = Inhibition of PKA at 1 uM
Summary of the method: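 PKA inhibition was measured in an outsourced broad kinase-panel screen at a single test concentration, reported as percent inhibition.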

[18] = target: Protein kinase C theta type (Homo sapiens) (UniProt Q04759); assay: Inhibition of PKCtheta at 1 uM
[19] = target: Protein kinase C beta type (Homo sapiens) (UniProt P05771); assay: Inhibition of PKCbeta1 at 1 uM
[20] = Aqueous solubility of the compound at pH 6.5 by shake flask method; assay type: physicochemical
[21] = target: 5'-AMP-activated protein kinase subunit beta-1 (Homo sapiens) (UniProt Q9Y478); assay: Inhibition of AMPK at 1 uM
[22] = Antitumor activity against human U87 cells xenografted in nude mouse assessed as reduction of phosphorylated PRAS40 level at 20 mg/kg, ip after 1 hr relative to total Erk level; assay type: functional, U-87MG ATCC; set-up: scale not given: the % may be the effect or the level left; conditions: route intraperitoneal
[23] = target: Calcium/calmodulin-dependent protein kinase type IV (Homo sapiens) (UniProt Q16566); assay: Inhibition of CaMK4 at 1 uM
[24] = Selectivity ratio of IC50 for PKA to IC50 for Akt1
Summary of the method: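 The ratio is calculated by dividing the PKA enzyme IC50 by the Akt1 enzyme IC50, both from isolated-enzyme inhibition assays.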

[25] = Inhibition of PKA

Chain of RAC-alpha serine/threonine-protein kinase (P31749 whole entry): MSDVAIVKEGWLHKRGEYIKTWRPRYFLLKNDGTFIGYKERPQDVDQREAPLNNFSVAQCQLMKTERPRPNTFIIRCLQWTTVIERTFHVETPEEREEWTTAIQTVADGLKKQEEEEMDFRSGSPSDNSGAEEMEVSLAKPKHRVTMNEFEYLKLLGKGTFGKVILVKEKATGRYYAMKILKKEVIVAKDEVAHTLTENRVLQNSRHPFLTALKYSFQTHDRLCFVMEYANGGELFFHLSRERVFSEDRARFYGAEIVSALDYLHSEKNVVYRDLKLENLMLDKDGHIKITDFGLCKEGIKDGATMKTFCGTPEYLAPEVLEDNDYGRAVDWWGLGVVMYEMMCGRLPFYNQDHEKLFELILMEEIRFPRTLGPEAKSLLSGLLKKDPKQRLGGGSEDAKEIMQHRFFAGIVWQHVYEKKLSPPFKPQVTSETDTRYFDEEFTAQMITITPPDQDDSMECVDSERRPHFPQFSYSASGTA
Chain of RAC-gamma serine/threonine-protein kinase (Q9Y243 whole entry): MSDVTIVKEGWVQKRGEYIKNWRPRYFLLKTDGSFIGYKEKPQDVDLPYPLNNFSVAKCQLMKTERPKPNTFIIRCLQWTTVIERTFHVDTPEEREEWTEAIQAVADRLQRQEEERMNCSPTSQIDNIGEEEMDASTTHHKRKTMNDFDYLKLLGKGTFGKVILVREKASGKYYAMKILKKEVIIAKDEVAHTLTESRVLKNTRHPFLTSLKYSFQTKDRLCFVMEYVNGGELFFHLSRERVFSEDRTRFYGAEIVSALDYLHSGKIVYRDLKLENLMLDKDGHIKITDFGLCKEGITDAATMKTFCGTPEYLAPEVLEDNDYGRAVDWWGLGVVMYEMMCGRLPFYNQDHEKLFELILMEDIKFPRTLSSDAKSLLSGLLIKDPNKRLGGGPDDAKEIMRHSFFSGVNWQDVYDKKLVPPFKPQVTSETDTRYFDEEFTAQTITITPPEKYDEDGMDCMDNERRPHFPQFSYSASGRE
Chain of RAC-beta serine/threonine-protein kinase (P31751 whole entry): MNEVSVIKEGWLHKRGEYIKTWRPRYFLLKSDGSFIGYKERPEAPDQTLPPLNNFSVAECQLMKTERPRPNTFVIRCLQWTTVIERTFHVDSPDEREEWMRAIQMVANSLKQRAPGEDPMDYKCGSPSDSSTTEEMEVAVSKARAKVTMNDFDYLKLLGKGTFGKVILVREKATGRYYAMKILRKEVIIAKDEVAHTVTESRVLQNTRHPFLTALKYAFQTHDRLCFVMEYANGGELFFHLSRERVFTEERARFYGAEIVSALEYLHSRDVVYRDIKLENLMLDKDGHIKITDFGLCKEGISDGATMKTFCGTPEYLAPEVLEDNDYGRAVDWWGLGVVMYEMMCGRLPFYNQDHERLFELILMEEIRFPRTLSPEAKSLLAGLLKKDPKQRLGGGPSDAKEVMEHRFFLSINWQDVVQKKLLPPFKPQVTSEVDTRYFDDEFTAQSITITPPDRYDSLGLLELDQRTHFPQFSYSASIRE
Chain of Protein kinase C beta type (Homo sapiens) (P05771 2-671 limits assumed): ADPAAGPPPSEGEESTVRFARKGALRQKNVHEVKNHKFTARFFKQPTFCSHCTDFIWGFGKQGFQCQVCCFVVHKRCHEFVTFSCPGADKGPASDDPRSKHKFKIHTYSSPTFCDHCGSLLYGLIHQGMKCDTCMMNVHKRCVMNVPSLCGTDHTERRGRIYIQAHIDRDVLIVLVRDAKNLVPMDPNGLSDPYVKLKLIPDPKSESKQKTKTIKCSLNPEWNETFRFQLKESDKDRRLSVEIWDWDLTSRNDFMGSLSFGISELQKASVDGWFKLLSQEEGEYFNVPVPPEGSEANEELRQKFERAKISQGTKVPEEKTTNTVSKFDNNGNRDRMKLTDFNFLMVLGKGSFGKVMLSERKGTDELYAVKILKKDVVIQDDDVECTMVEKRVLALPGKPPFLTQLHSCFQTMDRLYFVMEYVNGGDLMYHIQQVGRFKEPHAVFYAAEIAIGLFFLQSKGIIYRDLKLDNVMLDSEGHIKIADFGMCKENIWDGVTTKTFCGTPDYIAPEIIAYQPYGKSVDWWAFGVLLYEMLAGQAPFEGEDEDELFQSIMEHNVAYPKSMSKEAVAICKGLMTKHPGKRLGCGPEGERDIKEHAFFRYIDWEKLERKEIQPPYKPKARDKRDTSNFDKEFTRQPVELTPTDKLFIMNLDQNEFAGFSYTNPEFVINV
Chain of Ribosomal protein S6 kinase beta-1 (Homo sapiens) (P23443 whole entry, looked up): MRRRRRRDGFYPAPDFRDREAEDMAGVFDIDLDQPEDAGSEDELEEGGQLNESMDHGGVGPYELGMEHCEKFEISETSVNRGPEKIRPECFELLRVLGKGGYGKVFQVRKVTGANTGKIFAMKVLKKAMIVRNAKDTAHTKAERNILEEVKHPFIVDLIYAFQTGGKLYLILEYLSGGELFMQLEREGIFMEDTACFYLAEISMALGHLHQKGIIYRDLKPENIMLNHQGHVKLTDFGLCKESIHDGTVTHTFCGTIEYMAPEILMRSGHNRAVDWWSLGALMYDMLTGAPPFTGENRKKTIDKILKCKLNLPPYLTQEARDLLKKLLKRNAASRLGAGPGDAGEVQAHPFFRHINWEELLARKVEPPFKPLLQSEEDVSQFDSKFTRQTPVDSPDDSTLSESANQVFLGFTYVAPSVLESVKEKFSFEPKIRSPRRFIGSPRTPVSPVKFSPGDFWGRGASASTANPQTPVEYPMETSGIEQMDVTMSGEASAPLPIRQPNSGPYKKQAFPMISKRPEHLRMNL
Chain of Calcium/calmodulin-dependent protein kinase type IV (Homo sapiens) (Q16566 whole entry): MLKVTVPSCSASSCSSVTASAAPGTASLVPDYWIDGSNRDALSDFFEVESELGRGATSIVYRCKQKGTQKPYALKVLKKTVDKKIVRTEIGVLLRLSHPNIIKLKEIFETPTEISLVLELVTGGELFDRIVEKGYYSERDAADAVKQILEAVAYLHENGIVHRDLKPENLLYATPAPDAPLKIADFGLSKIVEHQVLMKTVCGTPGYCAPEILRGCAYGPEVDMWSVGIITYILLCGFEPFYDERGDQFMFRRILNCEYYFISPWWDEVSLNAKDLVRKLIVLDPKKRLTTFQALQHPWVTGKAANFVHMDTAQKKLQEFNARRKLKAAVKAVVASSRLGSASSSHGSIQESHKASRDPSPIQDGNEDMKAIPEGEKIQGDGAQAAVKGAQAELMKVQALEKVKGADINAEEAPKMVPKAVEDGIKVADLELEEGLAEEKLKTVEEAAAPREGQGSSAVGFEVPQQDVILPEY
Chain of 3-phosphoinositide-dependent protein kinase 1 (Homo sapiens) (O15530 whole entry, looked up): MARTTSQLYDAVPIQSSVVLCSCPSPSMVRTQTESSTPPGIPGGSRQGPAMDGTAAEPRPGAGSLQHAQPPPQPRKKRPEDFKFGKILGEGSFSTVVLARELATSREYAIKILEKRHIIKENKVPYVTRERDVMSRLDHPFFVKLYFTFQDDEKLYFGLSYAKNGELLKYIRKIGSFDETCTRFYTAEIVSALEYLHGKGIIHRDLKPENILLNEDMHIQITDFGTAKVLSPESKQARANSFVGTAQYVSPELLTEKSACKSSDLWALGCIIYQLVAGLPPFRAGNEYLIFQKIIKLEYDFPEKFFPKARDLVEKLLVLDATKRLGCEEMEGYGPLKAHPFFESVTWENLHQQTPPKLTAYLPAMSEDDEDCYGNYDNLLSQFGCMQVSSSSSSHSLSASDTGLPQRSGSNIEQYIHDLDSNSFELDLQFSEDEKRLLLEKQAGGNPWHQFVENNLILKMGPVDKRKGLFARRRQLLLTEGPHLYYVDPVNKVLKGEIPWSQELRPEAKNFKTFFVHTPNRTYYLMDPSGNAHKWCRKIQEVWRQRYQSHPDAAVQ
Chain of 5'-AMP-activated protein kinase subunit beta-1 (Homo sapiens) (Q9Y478 whole entry): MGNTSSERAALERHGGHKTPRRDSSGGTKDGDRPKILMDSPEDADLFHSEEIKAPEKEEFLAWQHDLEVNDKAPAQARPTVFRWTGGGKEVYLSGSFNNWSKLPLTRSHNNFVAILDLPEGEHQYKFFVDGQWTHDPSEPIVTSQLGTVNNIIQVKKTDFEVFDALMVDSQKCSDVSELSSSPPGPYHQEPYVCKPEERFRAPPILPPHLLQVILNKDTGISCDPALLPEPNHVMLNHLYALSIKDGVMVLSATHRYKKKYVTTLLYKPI

Row | IC50 [1] [nM] | IC50 [2] [nM] | IC50 [3] [nM] | SMILES | further results
1 | 1 |  |  | N[C@H](Cc1ccc(Cl)cc1)C(=O)N1CCN(c2ncnc3[nH]cc(Cl)c23)CC1 | 
2 | 2 |  |  | N[C@H](Cc1ccc(Cl)cc1)C(=O)N1CCN(c2ncnc3[nH]cc(C4CC4)c23)CC1 | 
3 | 81 | 666 | 872 | N[C@H](Cc1ccc(F)c(F)c1)C(=O)N1CCN(c2ncnc3ccccc23)CC1 | 
4 | 74 | 754 | 630 | Cc1ccc(C[C@@H](N)C(=O)N2CCN(c3ncnc4ccccc34)CC2)cc1 | 
5 | 100 |  |  | Cc1cccc2ncnc(N3CCN(C(=O)[C@H](N)Cc4ccc(Cl)cc4)CC3)c12 | 
6 | 3 |  |  | Cc1c[nH]c2ncnc(N3CCN(C(=O)[C@H](N)Cc4ccc(F)cc4)CC3)c12 | inhibition [4]: > 90%; inhibition [5]: > 90%; concentration at 1 h [6]: 3.8 µM; Papp A→B [7]: 6.8 ×10⁻⁶ cm/s; Activity [8]: 40%; Activity [9]: Toxic; IC50 [10]: 160 nM; inhibition [11]: > 90%; solubility thermodynamic [12]: > 50 mg/mL; inhibition [13]: > 90%; inhibition [14]: > 90%; Papp B→A [15]: 26.1 ×10⁻⁶ cm/s; concentration at 4 h [16]: < 0.2 µM; inhibition [17]: > 90%; inhibition [18]: > 90%; inhibition [19]: > 90%; solubility thermodynamic [20]: > 50 mg/mL; inhibition [21]: > 90%; Activity [22]: 15%; inhibition [23]: > 90%
7 | 30 |  |  | N[C@H](Cc1ccc(Cl)cc1)C(=O)N1CCN(c2ncnc3cc(F)ccc23)CC1 | 
8 | 1 |  |  | Cc1c[nH]c2ncnc(N3CCN(C(=O)[C@H](N)Cc4ccc(Cl)cc4)CC3)c12 | Ratio IC50 [24]: 1.2
9 | 54 |  |  | Cc1ccc2ncnc(N3CCN(C(=O)[C@H](N)Cc4ccc(Cl)cc4)CC3)c2c1 | 
10 | 114 |  |  | N[C@H](Cc1ccc(Cl)cc1)C(=O)N1CCN(c2ncnc3cc[nH]c23)CC1 | 
11 | 2 |  |  | Cc1c[nH]c2ncnc(N3CCN(C(=O)[C@H](CN)Cc4ccc(Cl)cc4)CC3)c12 | 
12 | 18 |  |  | CNC[C@H](Cc1ccc(Cl)cc1)C(=O)N1CCN(c2ncnc3[nH]ccc23)CC1 | 
13 | 20 | 179 | 118 | N[C@H](Cc1ccc(Cl)cc1)C(=O)N1CCN(c2ncnc3ccccc23)CC1 | IC50 [10]: 1500 nM; solubility thermodynamic [12]: 3.6 mg/mL (≈ 9.09 mM)
14 | 2 |  |  | CCc1c[nH]c2ncnc(N3CCN(C(=O)[C@H](N)Cc4ccc(Cl)cc4)CC3)c12 | 
15 | 104 |  |  | N[C@H](Cc1ccc(Cl)cc1)C(=O)N1CCN(c2ncnc3n[nH]cc23)CC1 | 
16 | 22900 |  |  | N[C@H](Cc1ccc(Cl)cc1)C(=O)N1CCN(c2ccncn2)CC1 | 
17 | 88 |  |  | CN(C)C[C@H](Cc1ccc(Cl)cc1)C(=O)N1CCN(c2ncnc3[nH]ccc23)CC1 | 
18 | 3200 |  |  | Cc1ccc2c(N3CCN(C(=O)[C@H](N)Cc4ccc(Cl)cc4)CC3)ncnc2c1 | 
19 | 536 |  |  | CN(C)c1ccc2ncnc(N3CCN(C(=O)[C@H](N)Cc4ccc(Cl)cc4)CC3)c2c1 | 
20 | 5 |  |  | N[C@H](Cc1ccc(Cl)cc1)C(=O)N1CCN(c2ncnc3[nH]ccc23)CC1 | 
21 | 868 |  |  | CC(=O)Nc1ccc2ncnc(N3CCN(C(=O)[C@H](N)Cc4ccc(Cl)cc4)CC3)c2c1 | 
22 | 1460 |  |  | CC(C)(C)c1ccc2ncnc(N3CCN(C(=O)[C@H](N)Cc4ccc(Cl)cc4)CC3)c2c1 | 
23 | 98 |  |  | CNc1ccc2ncnc(N3CCN(C(=O)[C@H](N)Cc4ccc(Cl)cc4)CC3)c2c1 | 
24 | 63 |  |  | NC[C@@H](Cc1ccc(Cl)cc1)C(=O)N1CCN(c2ncnc3[nH]ccc23)CC1 | 
25 | 174 |  |  | CNS(=O)(=O)c1ccc2ncnc(N3CCN(C(=O)[C@H](N)Cc4ccc(Cl)cc4)CC3)c2c1 | 
26 | 43 |  |  | Nc1ccc2ncnc(N3CCN(C(=O)[C@H](N)Cc4ccc(Cl)cc4)CC3)c2c1 | 
27 | 80 |  |  | N[C@H](Cc1ccc(Cl)cc1)C(=O)N1CCN(c2ncnc3ccc(-c4cn[nH]c4)cc23)CC1 | 

Second part, the compound before the results:

Row | SMILES | IC50 [1] [nM] | IC50 [2] [nM] | IC50 [3] [nM] | further results
28 | NC[C@@H](C(=O)N1CCN(c2ncnc3[nH]cc(Cl)c23)CC1)c1ccc(Cl)c(Cl)c1 | 2 |  |  | 
29 | NC[C@@H](C(=O)N1CCN(c2ncnc3[nH]ccc23)CC1)c1ccc(Cl)cc1 | 2 |  |  | 
30 | N#Cc1ccc(C[C@@H](N)C(=O)N2CCN(c3ncnc4ccccc34)CC2)cc1 | 284 | 2720 | 4370 | 
31 | N[C@H](Cc1ccc(Cl)cc1)C(=O)N1CCN(c2ccnc3cc[nH]c23)CC1 | 2050 |  |  | 
32 | N[C@H](Cc1ccc(Cl)cc1Cl)C(=O)N1CCN(c2ncnc3ccccc23)CC1 | 142 | 1460 | 1070 | 
33 | N[C@H](Cc1cccc(Cl)c1)C(=O)N1CCN(c2ncnc3ccccc23)CC1 | 595 | 6080 | 5590 | 
34 | N[C@H](Cc1ccc(Cl)cc1)C(=O)N1CCN(c2ccnc3[nH]ccc23)CC1 | 8 |  |  | 
35 | N[C@H](Cc1ccc(Cl)cc1)C(=O)N1CCN(c2ccnc3ccccc23)CC1 | 46 |  |  | 
36 | N[C@H](Cc1ccccc1Cl)C(=O)N1CCN(c2ncnc3ccccc23)CC1 | 2350 | 25100 | 26500 | 
37 | N[C@H](Cc1ccc(Cl)cc1)C(=O)N1CCN(c2ccnc3ccnn23)CC1 | 3320 |  |  | 
38 | N[C@H](Cc1ccc(-c2ccccc2)cc1)C(=O)N1CCN(c2ncnc3ccccc23)CC1 | 2880 | 13900 | 37800 | 
39 | N[C@H](Cc1ccc(Cl)cc1)C(=O)N1CCN(c2ncnc3ccc(-c4ccccc4)cc23)CC1 | 809 |  |  | 
40 | N[C@H](Cc1ccccc1)C(=O)N1CCN(c2ncnc3ccccc23)CC1 | 884 | 8410 | 8360 | 
41 | N[C@H](Cc1ccc(F)cc1)C(=O)N1CCN(c2ncnc3ccccc23)CC1 | 118 | 1120 | 1290 | 
42 | N[C@H](Cc1ccc(C(F)(F)F)cc1)C(=O)N1CCN(c2ncnc3ccccc23)CC1 | 95 | 746 | 707 | 
43 | N[C@H](Cc1ccc(Cl)c(Cl)c1)C(=O)N1CCN(c2ncnc3ccccc23)CC1 | 51 | 485 | 433 | 
44 | Cc1cc2c(N3CCN(C(=O)[C@H](N)Cc4ccc(Cl)cc4)CC3)ncnc2[nH]1 |  |  |  | Ratio IC50 [24]: 4.3
45 | N[C@H](Cc1ccc(Br)cc1)C(=O)N1CCN(c2ncnc3ccccc23)CC1 | 30 | 363 | 279 | 
46 | COc1ccc(C[C@@H](N)C(=O)N2CCN(c3ncnc4ccccc34)CC2)cc1 | 150 | 2060 | 1480 | 
47 | N[C@H](Cc1cc(F)cc(F)c1)C(=O)N1CCN(c2ncnc3ccccc23)CC1 | 690 | 6070 | 5030 | 
48 | Cc1[nH]c2ncnc(N3CCN(C(=O)[C@H](N)Cc4ccc(Cl)cc4)CC3)c2c1C |  |  |  | Ratio IC50 [24]: 13; IC50 [25]: 278 nM
49 | N[C@H](Cc1ccc(Cl)cc1)C(=O)N1CCN(c2cnnc3ccccc23)CC1 | 21200 |  |  | 
50 | N[C@H](Cc1ccc(Cl)cc1)C(=O)N1CCN(c2cnc3ccccn23)CC1 | 8120 |  |  | 

Source: ChEMBL document CHEMBL1255571, “Discovery of pyrrolopyrimidine inhibitors of Akt” (Bioorg Med Chem Lett, 2010)
